Laboratory results published in ChEMBL document CHEMBL1140759, “Synthesis, anti-Toxoplasma gondii and antimicrobial activities of benzaldehyde 4-phenyl-3-thiosemicarbazones and 2-[(phenylmethylene)hydrazono]-4-oxo-3-phenyl-5-thiazolidineacetic acids” (Bioorg Med Chem, 2008).
Values after ≈ are worked out from the molar mass of the structure shown.

What was measured:
Toxoplasma gondii [1] = test: Antiparasitic activity against Toxoplasma gondii infected african green monkey Vero cells at 2 mM assessed as infected cells; type: functional
Outline: (§1)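 Vero cells were infected with RH-strain tachyzoites (5:1 parasite:cell) for 1 h, washed with PBS, and grown 24 h at 37 °C in medium 199 with 5% FCS. Compound was then added for 24 h. Cells were fixed with Bouin's, stained with Giemsa, and at least 400 cells were counted by light microscopy for the percentage infected. Hydroxyurea and sulfadiazine served as references.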

Staphylococcus aureus = test: Antimicrobial activity against Staphylococcus aureus at 300 ug/disc; type: functional; conditions: read-out: IZ
Outline: (§2)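 Disc diffusion on agar plates inoculated with a standardized microbial suspension, with paper discs carrying known compound amounts. DMSO-only discs served as negative controls, and chloramphenicol, rifampicin (bacteria) or nistatin (fungi) as references. The read-out is the mean inhibition zone diameter in mm. Each run was done three times and repeated if results differed.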

Enterococcus faecalis = test: Antimicrobial activity against Streptococcus faecalis at 300 ug/disc; type: functional; conditions: read-out: IZ; outline: as §2
Toxoplasma gondii [2] = test: Antiparasitic activity against Toxoplasma gondii infected african green monkey Vero cells at 8 mM assessed as infected cells; type: functional; outline: as §1
Escherichia coli = test: Antimicrobial activity against Escherichia coli at 300 ug/disc; type: functional; conditions: read-out: IZ; outline: as §2
Candida [3] = test: Antimicrobial activity against Candida sp. IMUR1224 at 300 ug/disc; type: functional; conditions: read-out: IZ; outline: as §2
Bacillus subtilis = test: Antimicrobial activity against Bacillus subtilis at 300 ug/disc; type: functional; conditions: read-out: IZ; outline: as §2
Candida [4] = test: Antimicrobial activity against Candida sp. IMUR4249; type: functional
Outline: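 Tube dilution MIC, run on compounds with a disc-diffusion zone of at least 18 mm. The DMSO stock (1 mg/mL) was serially diluted to 10–220 µg/mL final in medium, and strains were inoculated at 10^8/mL. Media were tryptic soy or nutrient agar for bacteria and Sabouraud liquid for fungi, incubated 24–48 h at 37 °C (bacteria) or 30 °C (fungi). MIC is the lowest concentration giving clear tubes.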

Toxoplasma gondii [5] = test: Inhibition of intracellular parasite Toxoplasma gondii; type: functional, organism-based
Outline: (§3)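 Infected Vero cultures were exposed to compound at 0.01–30 mM for 24 h, in triplicate per assay. IC50 for infected cells and intracellular parasites was derived by non-linear regression, using trypan blue exclusion.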

Candida albicans = test: Antimicrobial activity against Candida albicans at 300 ug/disc; type: functional; conditions: read-out: IZ; outline: as §2
Saccharomyces cerevisiae = test: Antimicrobial activity against Saccharomyces cerevisiae at 300 ug/disc; type: functional; conditions: read-out: IZ; outline: as §2
Toxoplasma gondii [6] = test: Antiparasitic activity against Toxoplasma gondii infected african green monkey Vero cells at 5 mM assessed as infected cells; type: functional; outline: as §1
Micrococcus luteus = test: Antimicrobial activity against Micrococcus luteus at 300 ug/disc; type: functional; conditions: read-out: IZ; outline: as §2
Toxoplasma gondii [7] = test: Inhibition of Toxoplasma gondii infected in african green monkey Vero cells; type: functional, organism-based; outline: as §3
Mycolicibacterium phlei = test: Antimicrobial activity against Mycobacterium phlei at 300 ug/disc; type: functional; conditions: read-out: IZ; outline: as §2
[8] = test system: Mycolicibacterium smegmatis; test: Antimicrobial activity against Mycobacterium smegmatis at 300 ug/disc; type: functional; conditions: read-out: IZ; outline: as §2
[9] = test system: Mycobacterium tuberculosis; test: Antimicrobial activity against Mycobacterium tuberculosis at 300 ug/disc; type: functional; conditions: read-out: IZ
Outline: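 Agar disc diffusion: paper discs loaded with compound placed on agar plates seeded with a standardised microbial suspension. DMSO-only discs served as negative control. Chloramphenicol and rifampicin (bacteria) or nistatin (fungi) gave reference zones. Read-out was mean zone of inhibition diameter (mm). Each experiment was run three times and repeated if results differed.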

Toxoplasma gondii [10] = test: Antiparasitic activity against Toxoplasma gondii infected african green monkey Vero cells at 20 mM assessed as infected cells; type: functional; outline: as §1
Toxoplasma gondii [11] = test: Antiparasitic activity against Toxoplasma gondii infected african green monkey Vero cells at 0.1 mM assessed as infected cells; type: functional; outline: as §1
Vero = test: Inhibition of uninfected african green monkey Vero cells; type: cell-based; conditions: Chlorocebus sabaeus
Klebsiella pneumoniae = test: Antimicrobial activity against Klebsiella pneumoniae at 300 ug/disc; type: functional; conditions: read-out: IZ; outline: as §2
Candida [12] = test: Antimicrobial activity against Candida sp. IMUR720 at 300 ug/disc; type: functional; conditions: read-out: IZ; outline: as §2
Candida [13] = test: Antimicrobial activity against Candida sp. IMUR4249 at 300 ug/disc; type: functional; conditions: read-out: IZ; outline: as §2

| SMILES | Activity (Toxoplasma gondii [1]) [%] | zone of inhibition at 300 µg/disc (Staphylococcus aureus) [mm] | zone of inhibition at 300 µg/disc (Enterococcus faecalis) [mm] | Activity (Toxoplasma gondii [2]) [%] | zone of inhibition at 300 µg/disc (Escherichia coli) [mm] | zone of inhibition at 300 µg/disc (Candida [3]) [mm] | zone of inhibition at 300 µg/disc (Bacillus subtilis) [mm] | MFC (Candida [4]) [µg/mL] | MIC (Candida [4]) [µg/mL] | IC50 (Toxoplasma gondii [5]) [µM] | zone of inhibition at 300 µg/disc (Candida albicans) [mm] | zone of inhibition at 300 µg/disc (Saccharomyces cerevisiae) [mm] | Activity (Toxoplasma gondii [6]) [%] | zone of inhibition at 300 µg/disc (Micrococcus luteus) [mm] | IC50 (Toxoplasma gondii [7]) [µM] | zone of inhibition at 300 µg/disc (Mycolicibacterium phlei) [mm] | zone of inhibition at 300 µg/disc [8] [mm] | zone of inhibition at 300 µg/disc [9] [mm] | Activity (Toxoplasma gondii [10]) [%] | Activity (Toxoplasma gondii [11]) [%] | other results |
| --- | --- | --- | --- | --- | --- | --- | --- | --- | --- | --- | --- | --- | --- | --- | --- | --- | --- | --- | --- | --- | --- |
| O=C(O)CC1S/C(=N\N=C\c2ccc(Cl)cc2)N(c2ccccc2)C1=O (stereo not drawn) | 35.3 | < 7 | 15 | 0 | < 7 | < 7 | 13 | 140 (≈ 361 µM) | 150 (≈ 387 µM) | 500 | 8 | < 7 | 0 | 21 | 1500 | 12 | 15 | 17 | 0 | 68.15 | IC50 (Vero): 2000 µM; zone of inhibition at 300 µg/disc (Klebsiella pneumoniae): < 7 mm; zone of inhibition at 300 µg/disc (Candida [12]): < 7 mm; zone of inhibition at 300 µg/disc (Candida [13]): 20 mm |
| O=C(O)CC1S/C(=N\N=C\c2ccccc2F)N(c2ccccc2)C1=O (stereo not drawn) | 16.14 | < 7 | 16 | 0 | < 7 | < 7 | 15 | 70 (≈ 188 µM) | 80 (≈ 215 µM) | 1000 | 7 | < 7 | 0 | 25 | 2000 | 7 | 13 | 14 | 0 | 70.79 | IC50 (Vero): 2000 µM; zone of inhibition at 300 µg/disc (Klebsiella pneumoniae): < 7 mm; zone of inhibition at 300 µg/disc (Candida [12]): < 7 mm; zone of inhibition at 300 µg/disc (Candida [13]): 20 mm |
